Activity calls are given as the source filed them. The calls are words filed in the database; no cut-off is given here.
Legend:
[1] = Cytotoxicity against mouse RAW264.7 cells assessed as cell viability at 5 uM after 24 hrs by MTT assay; type: cell-based; conditions: read-out: Activity
Outline: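 RAW264.7 cells at 1 × 10^4 per well in DMEM with 10% FBS were exposed to compound for 24 h. After PBS washes, they got 500 µg/mL MTT for 1 h at 37 °C. Formazan was dissolved in DMSO and read at 540 nm. Viability is relative to control, mean ± SD from at least three independent runs.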

[2] = Retention time of the compound by HPLC analysis; type: physicochemical
Outline: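 Reversed-phase column (5 µm, 4.6 × 250 mm) at 1.0 mL/min with a 0–20% H2O in MeOH gradient.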

RAW264.7 [3] = experiment: Inhibition of RANKL-induced osteoclastogenesis in mouse RAW264.7 cells; type: functional, cell-based
Outline: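 RAW264.7 cells (2 × 10^4 per well) were cultured with 100 ng/mL RANKL in α-MEM/10% FBS, with or without compound. On day 4 they were lysed in 0.1% Triton X-100/50 mM Tris-HCl pH 7.2 on ice. TRAP was assayed with 2 mg/mL 4-nitrophenyl phosphate in 0.09 M citrate for 15 min at 37 °C, stopped with NaOH and read at 405 nm. Values were normalized to BCA protein for IC50.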

RAW264.7 [4] = experiment: Inhibition of RANKL-induced osteoclastogenesis in mouse RAW264.7 cells assessed as decrease in TRAP activity after 4 days by TRAP activity assay; conditions: RAW264.7, 96 h
RAW264.7 [5] = experiment: Downregulation of RANKL-induced NFATc1 gene expression in mouse RAW264.7 cells at 2.5 and 5 uM treated for 1 hr prior to incubation with RANKL for 24 hrs by RT-PCR analysis; type: functional, cell-based
Outline: (§1)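 RAW264.7 cells grown a day in DMEM/10% FBS were switched to α-MEM with 100 ng/mL murine RANKL, with or without compound, for 24 h. Trizol RNA (2 µg) was reverse-transcribed with oligo(dT) and amplified with mouse-specific primers. Products were run on 1.5% agarose with EtBr, and band densities normalized to GAPDH.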

RAW264.7 [6] = experiment: Downregulation of RANKL-induced TRAP gene expression in mouse RAW264.7 cells at 2.5 and 5 uM treated for 1 hr prior to incubation with RANKL for 24 hrs by RT-PCR analysis; type: functional, cell-based; outline: as §1
RAW264.7 [7] = experiment: Downregulation of RANKL-induced cathepsin K gene expression in mouse RAW264.7 cells at 2.5 and 5 uM treated for 1 hr prior to incubation with RANKL for 24 hrs by RT-PCR analysis; type: functional, cell-based; outline: as §1
RAW264.7 [8] = experiment: Downregulation of RANKL-induced c-fos gene expression in mouse RAW264.7 cells at 2.5 and 5 uM treated for 1 hr prior to incubation with RANKL for 24 hrs by RT-PCR analysis; type: functional, cell-based; outline: as §1
RAW264.7 [9] = experiment: Downregulation of RANKL-induced MMP-9 gene expression in mouse RAW264.7 cells at 2.5 and uM treated for 1 hr prior to incubation with RANKL for 24 hrs by RT-PCR analysis; type: functional, cell-based; outline: as §1
RAW264.7 [10] = experiment: Downregulation of RANKL-induced DC-STAMP gene expression in mouse RAW264.7 cells at 2.5 and 5 uM treated for 1 hr prior to incubation with RANKL for 24 hrs by RT-PCR analysis; type: functional, cell-based; outline: as §1
RAW264.7 [11] = experiment: Inhibition of RANKL-induced NF-kappaB activation in mouse RAW264.7 cells assessed as decrease in nuclear accumulation of NF-kappaB at 5 uM treated for 1 hr prior to incubation with RANKL for 24 hrs by ELISA; type: cell-based
Outline: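 After 1 h compound pretreatment and 24 h RANKL (100 ng/mL), nuclear extracts were tested in a p65 DNA-binding ELISA. The plate is coated with NF-κB response element, followed by primary antibody and tagged secondary antibody, with absorbance read at 450 nm.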

RAW264.7 [12] = experiment: Inhibition of RANKL-induced NF-kappaB activation in mouse RAW264.7 cells assessed as decrease in nuclear translocation of NF-kappaB at 5 uM treated for 1 hr prior to incubation with RANKL for 24 hrs by Western blot assay relative to control TBP gene expression; type: cell-based
Outline: (§2)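 Cells were pretreated with compound for 1 h in α-MEM/10% FBS, then given RANKL (100 ng/mL) for 24 h. Nuclear extracts (18 µg) were separated on 12% SDS-PAGE and blotted to PVDF, blocked with 5% BSA. Blots were probed overnight-style for 12 h at 4 °C with mAbs (1:1000) to NF-κB p65, NFATc1 and TBP, then HRP anti-rabbit (1:10000), with chemiluminescent detection.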

RAW264.7 [13] = experiment: Downregulation of RANKL-induced NFATc1 nuclear expression in mouse RAW264.7 cells at 5 uM treated for 1 hr prior to incubation with RANKL for 24 hrs by Western blot analysis relative to control TBP gene expression; type: functional; outline: as §2
RAW264.7 [14] = experiment: Inhibition of RANKL-induced bone-resorbing activity in mouse RAW264.7 cells assessed as reduction of resorbing pits formed on dentine slices by mature osteoclasts at 5 uM after 4 days by pit formation assay; type: functional; conditions: RAW264.7, Dentine, 96 h
Outline: (§3)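 Cells on dentine slices were kept in α-MEM with 10% FBS, 2 mM […] and 100 ng/mL RANKL, with or without compound, and medium was renewed every 2 days. At day 4, cells were removed with 1 M ammonium hydroxide and slices stained with 0.1% toluidine blue. Resorbed area/total area was measured per optical field.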

RAW264.7 [15] = experiment: Inhibition of RANKL-induced bone-resorbing activity in mouse RAW264.7 cells assessed as reduction of resorbing pits formed on dentine slices by mature osteoclasts after 4 days by pit formation assay; type: functional, cell-based; outline: as §3

**Q.** Which viability at 24 h, 5 µM [1] does the source give for `COc1cccc(NC(=O)c2cc(-c3ccc(F)cc3F)ccc2O)c1` here?
**A.** 105%

**Q.** And the Retention_time [2]?
**A.** 5.89 min

**Q.** Which results are given for `O=C(Nc1ccc(Cl)cc1F)c1ccccc1O`?
**A.** IC50 (RAW264.7 [3]): 15 µM; IC50 (RAW264.7 [4]): > 10 µM

**Q.** With `N#Cc1cccc(NC(=O)c2cc(-c3ccc(F)cc3F)ccc2O)c1` as the compound, how does the viability at 24 h, 5 µM [1] read?
**A.** 72.2%

**Q.** And the inhibition (RAW264.7 [5])?
**A.** Dose-dependent effect

**Q.** What about the inhibition (RAW264.7 [6]) of the same compound?
**A.** Dose-dependent effect

**Q.** What about the inhibition (RAW264.7 [7]) of the same compound?
**A.** Dose-dependent effect

**Q.** And the inhibition (RAW264.7 [8])?
**A.** Dose-dependent effect

**Q.** What about the inhibition (RAW264.7 [9]) of the same compound?
**A.** Dose-dependent effect

**Q.** And the inhibition (RAW264.7 [10])?
**A.** Dose-dependent effect

**Q.** What about the inhibition (RAW264.7 [11]) of the same compound?
**A.** Active

**Q.** And the fold change (FC) (RAW264.7 [12])?
**A.** 0.82

**Q.** What about the “fold change (FC)” value (RAW264.7 [13]) of the same compound?
**A.** 0.52

**Q.** And the inhibition at 5 µM (RAW264.7 [14])?
**A.** 59.3%

**Q.** And the inhibition (RAW264.7 [15])?
**A.** Dose-dependent effect

**Q.** What about the Retention_time [2] of the same compound?
**A.** 6.92 min

**Q.** And the IC50 (RAW264.7 [4])?
**A.** 2.96 µM

**Q.** With `O=C(Nc1cccc(C(F)(F)F)c1)c1cc(-c2ccc(F)cc2F)ccc1O` as the compound, how does the viability at 24 h, 5 µM [1] read?
**A.** 96.7%

**Q.** And the Retention_time [2]?
**A.** 7.27 min

**Q.** And the IC50 (RAW264.7 [4])?
**A.** 4.57 µM

**Q.** Which results are given for `O=C(Nc1ccc(F)cc1F)c1cc(-c2ccc(F)cc2F)ccc1O`?
**A.** viability at 24 h, 5 µM [1]: 110%; Retention_time [2]: 6.45 min

**Q.** Which viability at 24 h, 5 µM [1] does the source give for `COc1ccc(NC(=O)c2cc(-c3ccc(F)cc3F)ccc2O)cc1OC` here?
**A.** 98.9%

**Q.** What about the Retention_time [2] of the same compound?
**A.** 7.61 min

**Q.** Which results are given for `O=C(Nc1ccc(F)c(F)c1)c1cc(-c2ccc(F)cc2F)ccc1O`?
**A.** viability at 24 h, 5 µM [1]: 78.4%; Retention_time [2]: 7.72 min

**Q.** Which results are given for `O=C(Nc1cc(F)ccc1F)c1cc(-c2ccc(F)cc2F)ccc1O`?
**A.** viability at 24 h, 5 µM [1]: 102%; inhibition (RAW264.7 [5]): Dose-dependent effect; inhibition (RAW264.7 [6]): Dose-dependent effect; inhibition (RAW264.7 [7]): Dose-dependent effect; inhibition (RAW264.7 [8]): Dose-dependent effect; inhibition (RAW264.7 [9]): Dose-dependent effect; inhibition (RAW264.7 [10]): Dose-dependent effect; inhibition (RAW264.7 [11]): Active; fold change (FC) (RAW264.7 [12]): 0.76; fold change (FC) (RAW264.7 [13]): 0.55; inhibition at 5 µM (RAW264.7 [14]): 80.5%; inhibition (RAW264.7 [15]): Dose-dependent effect; Retention_time [2]: 7.8 min; IC50 (RAW264.7 [4]): 3.67 µM

**Q.** What does the source list for `C#Cc1cccc(NC(=O)c2cc(-c3ccc(F)cc3F)ccc2O)c1`?
**A.** viability at 24 h, 5 µM [1]: 63%; Retention_time [2]: 6.37 min

**Q.** For `N#Cc1ccc(NC(=O)c2cc(-c3ccc(F)cc3F)ccc2O)cc1`, which viability at 24 h, 5 µM [1] is on record?
**A.** 96.2%

**Q.** What about the Retention_time [2] of the same compound?
**A.** 6.84 min

**Q.** What does the source list for `O=C(Nc1ccc(Cl)cc1F)c1cc(-c2ccc(F)cc2F)ccc1O`?
**A.** viability at 24 h, 5 µM [1]: 77.5%; Retention_time [2]: 9.07 min

**Q.** Which results are given for `O=C(Nc1ccccc1C(F)(F)F)c1cc(-c2ccc(F)cc2F)ccc1O`?
**A.** viability at 24 h, 5 µM [1]: 99.4%; Retention_time [2]: 5.44 min

**Q.** With `O=C(Nc1ccc(C(F)(F)F)cc1)c1cc(-c2ccc(F)cc2F)ccc1O` as the compound, how does the viability at 24 h, 5 µM [1] read?
**A.** 85.2%

**Q.** And the Retention_time [2]?
**A.** 7.87 min

From ChEMBL document CHEMBL3421559, “Discovery of 5-(2',4'-difluorophenyl)-salicylanilides as new inhibitors of receptor activator of NF-κB ligand (RANKL)-induced osteoclastogenesis” (Eur J Med Chem, 2015)
